Results reported in PMC3417419 (British Journal of Pharmacology, 2012).
Like-named read-outs stand apart in the source and are kept apart here.

How the values were obtained:
[1] = tested on: GluN2A- and GluN2B-containing NMDA receptors; settings: cited from earlier work
rat cortical neurones = assay: NMDA-induced excitotoxicity assay in cortical cultures; type: cell-based; settings: NMDA 40 µM + glycine […], 1 h, DIV 7–10, assessed at 24 h
Method in brief: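 Cortical neurones from E21 Sprague–Dawley rat embryos, grown in Neurobasal-A with B27, 1% rat serum and glutamine; AraC added at DIV 4. Before the assay, cultures moved to glycine-free non-trophic medium (10% MEM in HEPES salt-glucose medium). […] After 24 h, DAPI-stained pyknotic nuclei counted as percentage of total nuclei.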

native NMDA receptors = assay: Whole-cell NMDA-evoked currents in cultured rat cortical neurones; type: cell-based; settings: for block of NMDA receptor-mediated currents, subset with greatest ifenprodil block: n= 7 cells
[2] = tested on: GluN1/GluN2B NMDA receptors; settings: non-competitive antagonist, block 'at most'; no reference given; cited from earlier work
[3] = biological target: GluN1/GluN2B NMDA receptors (Rattus norvegicus, UniProt P35439+Q00960); assay: Two-electrode voltage-clamp; type: cell-based; settings: for antagonism of glutamate/glycine-evoked responses: TCN 213 10 µM
[4] = biological target: GluN1/GluN2A NMDA receptors (Rattus norvegicus, UniProt P35439+Q00959); assay: Two-electrode voltage-clamp; type: cell-based; settings: for mean dose ratio (r): two-point glycine curves
[5] = biological target: GluN1/GluN2A and GluN1/GluN2D NMDA receptors; settings: ref Chen et al., 2008; cited from earlier work
GluN1 subunit = settings: ref Bettini et al. (2010); cited from earlier work
[6] = TCN 213 30 µM, NMDA 50 µM + glycine 3 µM

GluN1/GluN2B NMDA receptors (Rattus norvegicus, UniProt P35439+Q00960), sequence (Q00960 27-1482, other chains not shown): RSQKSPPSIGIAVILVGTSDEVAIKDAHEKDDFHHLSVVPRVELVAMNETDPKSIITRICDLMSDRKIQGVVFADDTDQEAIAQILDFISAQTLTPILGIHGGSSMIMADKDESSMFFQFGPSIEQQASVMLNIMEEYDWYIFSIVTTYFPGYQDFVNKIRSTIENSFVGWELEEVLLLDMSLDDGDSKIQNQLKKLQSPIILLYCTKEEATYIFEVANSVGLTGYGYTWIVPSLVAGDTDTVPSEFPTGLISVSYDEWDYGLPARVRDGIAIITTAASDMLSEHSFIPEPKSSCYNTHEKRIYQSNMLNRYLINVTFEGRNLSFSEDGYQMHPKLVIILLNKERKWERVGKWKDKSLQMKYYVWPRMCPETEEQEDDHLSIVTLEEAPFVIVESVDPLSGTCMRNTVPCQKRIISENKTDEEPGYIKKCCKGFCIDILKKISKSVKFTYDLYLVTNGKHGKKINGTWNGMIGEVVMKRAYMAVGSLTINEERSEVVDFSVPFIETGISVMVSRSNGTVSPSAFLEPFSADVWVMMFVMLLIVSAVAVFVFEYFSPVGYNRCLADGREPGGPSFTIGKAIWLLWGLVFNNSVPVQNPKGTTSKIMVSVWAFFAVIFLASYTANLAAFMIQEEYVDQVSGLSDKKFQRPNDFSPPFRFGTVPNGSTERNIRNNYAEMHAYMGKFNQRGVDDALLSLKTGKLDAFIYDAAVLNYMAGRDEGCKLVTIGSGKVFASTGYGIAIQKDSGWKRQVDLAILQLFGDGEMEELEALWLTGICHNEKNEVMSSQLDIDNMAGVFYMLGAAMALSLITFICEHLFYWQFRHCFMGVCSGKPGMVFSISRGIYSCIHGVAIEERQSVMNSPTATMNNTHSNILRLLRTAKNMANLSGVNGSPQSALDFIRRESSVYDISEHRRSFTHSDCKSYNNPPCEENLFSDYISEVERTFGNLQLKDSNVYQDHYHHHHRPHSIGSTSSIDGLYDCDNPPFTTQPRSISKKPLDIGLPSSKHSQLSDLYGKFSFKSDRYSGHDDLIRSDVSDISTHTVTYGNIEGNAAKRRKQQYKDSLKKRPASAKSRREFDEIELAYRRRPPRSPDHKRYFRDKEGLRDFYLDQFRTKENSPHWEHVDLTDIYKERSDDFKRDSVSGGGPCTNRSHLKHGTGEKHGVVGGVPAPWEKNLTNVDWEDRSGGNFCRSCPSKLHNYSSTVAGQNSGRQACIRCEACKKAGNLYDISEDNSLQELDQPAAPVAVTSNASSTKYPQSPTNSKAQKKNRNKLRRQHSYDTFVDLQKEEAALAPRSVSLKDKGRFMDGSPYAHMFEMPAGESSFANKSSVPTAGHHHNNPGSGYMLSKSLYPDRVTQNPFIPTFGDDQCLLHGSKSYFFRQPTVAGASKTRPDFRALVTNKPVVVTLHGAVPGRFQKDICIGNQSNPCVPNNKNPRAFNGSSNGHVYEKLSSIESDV
GluN1/GluN2A NMDA receptors, sequence (Q00959 23-1464, other chains not shown): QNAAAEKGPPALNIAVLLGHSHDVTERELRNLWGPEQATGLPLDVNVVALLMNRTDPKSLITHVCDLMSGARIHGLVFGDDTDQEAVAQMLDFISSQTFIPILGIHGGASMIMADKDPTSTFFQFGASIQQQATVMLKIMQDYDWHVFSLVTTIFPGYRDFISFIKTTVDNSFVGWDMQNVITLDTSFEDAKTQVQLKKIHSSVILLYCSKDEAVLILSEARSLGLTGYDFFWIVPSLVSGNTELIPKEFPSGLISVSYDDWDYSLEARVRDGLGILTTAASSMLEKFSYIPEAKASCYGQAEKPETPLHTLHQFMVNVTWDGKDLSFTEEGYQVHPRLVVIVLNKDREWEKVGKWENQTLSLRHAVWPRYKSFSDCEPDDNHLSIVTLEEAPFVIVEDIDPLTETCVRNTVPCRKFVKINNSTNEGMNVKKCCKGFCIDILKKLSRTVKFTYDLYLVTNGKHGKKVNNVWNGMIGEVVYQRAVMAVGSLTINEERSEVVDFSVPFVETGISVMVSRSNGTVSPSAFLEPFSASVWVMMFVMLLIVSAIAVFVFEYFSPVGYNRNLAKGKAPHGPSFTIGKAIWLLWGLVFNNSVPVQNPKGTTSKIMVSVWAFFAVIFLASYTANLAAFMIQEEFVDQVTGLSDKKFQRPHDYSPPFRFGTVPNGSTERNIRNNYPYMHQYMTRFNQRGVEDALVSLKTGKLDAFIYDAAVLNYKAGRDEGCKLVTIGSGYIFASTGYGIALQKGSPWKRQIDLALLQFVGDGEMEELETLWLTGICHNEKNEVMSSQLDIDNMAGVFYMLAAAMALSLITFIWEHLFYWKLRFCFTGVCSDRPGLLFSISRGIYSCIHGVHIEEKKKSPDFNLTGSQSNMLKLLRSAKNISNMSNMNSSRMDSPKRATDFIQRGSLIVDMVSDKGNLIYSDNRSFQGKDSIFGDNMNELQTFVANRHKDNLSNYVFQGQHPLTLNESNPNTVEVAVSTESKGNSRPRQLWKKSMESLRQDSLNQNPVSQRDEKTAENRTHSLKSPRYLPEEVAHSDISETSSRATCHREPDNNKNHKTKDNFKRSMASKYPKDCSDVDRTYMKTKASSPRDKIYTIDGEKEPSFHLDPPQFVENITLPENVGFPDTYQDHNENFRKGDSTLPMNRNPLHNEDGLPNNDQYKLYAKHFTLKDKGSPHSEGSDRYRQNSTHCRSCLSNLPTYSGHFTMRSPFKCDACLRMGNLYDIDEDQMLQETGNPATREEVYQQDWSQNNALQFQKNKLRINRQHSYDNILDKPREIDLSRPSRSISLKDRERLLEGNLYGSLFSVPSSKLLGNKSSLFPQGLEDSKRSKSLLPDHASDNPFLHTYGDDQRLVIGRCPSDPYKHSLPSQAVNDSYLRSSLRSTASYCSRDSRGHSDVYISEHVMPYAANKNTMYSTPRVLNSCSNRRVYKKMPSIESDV

O=C(Nc1ccccc1)N[C@@H]1C[C@@H](C(=O)O)Nc2cc(Cl)cc(Cl)c21 [L-689 560]
selectivity for GluN2A- over GluN2B-containing NMDA receptors ([1]; ref Hess et al., 1996): 5 fold

CC(C(O)c1ccc(O)cc1)N1CCC(Cc2ccccc2)CC1 (centres unmarked) [ifenprodil]
NMDA-induced cell death (pyknotic nuclei) versus NMDA alone (rat cortical neurones; ifenprodil 3 µM): reduced significantly
reduction of NMDA + glycine evoked current, example cell (native NMDA receptors; ifenprodil 3 µM, 7 DIV pyramidal cell, NMDA 50 µM + glycine […]): around 75%
average block of NMDA receptor-mediated currents (native NMDA receptors; ifenprodil 3 µM, DIV 7–10, NMDA 50 µM + glycine […], −70 mV): 72 ± 2%
block of NMDA receptor-mediated currents, subset with greatest ifenprodil block (native NMDA receptors; ifenprodil 3 µM, DIV 7–10): 78 ± 1%
maximal block of current [2]: 75–80%

O=C(O)c1cc(=O)c2c(Cl)cc(Cl)cc2[nH]1 [5,7 DCKA, 5,7 dichlorokynurenic acid]
IC50 ([3]; read-out: Antagonist IC50): 74 ± 10 nM
IC50 ([3]; read-out: Antagonist IC50, [gly]= 10 EC50): 4100 ± 400 nM
IC50 ([3]; read-out: Antagonist IC50, [gly]= EC50): 490 ± 10 nM
IC50 ([4]; read-out: Antagonist IC50, [gly]= 0.1 EC50 ([…] glycine) + 100 µM glutamate): 130 ± 10 nM
IC50 ([4]; read-out: Antagonist IC50, [gly]= 10 EC50 (15 µM glycine) + 100 µM glutamate): 4100 ± 300 nM
IC50 ([4]; read-out: Antagonist IC50, [gly]= EC50 ([…] glycine) + 100 µM glutamate): 420 ± 30 nM
KB values at GluN1/GluN2A versus GluN1/GluN2D (Schild analysis) [5]: indistinguishable
NMDA-induced cell death (pyknotic nuclei) versus NMDA alone (rat cortical neurones; 5,7 DCKA 10 µM): reduced significantly

[N-]=[N+]=Nc1ccc(CC(=O)NC2CC(C(=O)O)Nc3cc(Cl)cc(Cl)c32)cc1 (centres unmarked) [CGP-61594]
potency at GluN1/GluN2B compared with GluN1/GluN2A NMDA receptors ([1]; more potent at GluN1/GluN2B, ref Honer et al., 1998): 10 fold

O=C(CSc1nnc(NCc2ccccc2)s1)NCC1CCCCC1 [TCN 213, N-(cyclohexylmethyl)-2-({5-[(phenylmethyl)amino]-1,3,4-thiadiazol-2-yl}thio)acetamide]
IC50 [3]: > 300000 nM
antagonism of glutamate/glycine-evoked responses ([3]; 50 µM glycine, three glutamate concentrations): no antagonism
antagonism of glutamate/glycine-evoked responses ([3]; glycine low (0.1 × EC50)): only modestly antagonized
mean block of NMDA-evoked current [3, 6]: 2 ± 0.5%
inhibition of currents ([3]; TCN 213 30 µM, glycine 1 and 10 times EC50): negligible inhibition
mean dose ratio (r) ([4]; 10 µM TCN 213, glutamate 100 µM): 5.20 ± 0.79
mean dose ratio (r) ([4]; 30 µM TCN 213, glutamate 100 µM): 17.22 ± 1.69
Schild plot slope, 'free' fit ([4]; 95% confidence interval 0.94–1.31): 1.13
IC50 ([4]; Antagonist IC50, [gly]= 0.1 EC50 ([…] glycine) + 100 µM glutamate): 550 ± 50 nM
IC50 ([4]; Antagonist IC50, [gly]= 10 EC50 (15 µM glycine) + 100 µM glutamate): 40000 ± 3500 nM
IC50 ([4]; Antagonist IC50, [gly]= EC50 ([…] glycine) + 100 µM glutamate): 3500 ± 50 nM
block of glutamate/glycine-evoked current ([4]; TCN 213 10 µM, glutamate 100 µM, glycine 150 nM (0.1 × EC50)): Almost complete block
block of glutamate/glycine-evoked current ([4]; TCN 213 10 µM, glutamate 100 µM, glycine 15 µM (10 × EC50)): substantially less block
dependence of antagonism on glutamate concentration ([4]; TCN 213 10 µM, glycine 50 µM, glutamate 0.1, 1, 10 × EC50): not dependent on the glutamate concentration
expected block of current for a purely GluN2A-containing population ([4]; TCN 213 10 µM, glycine […], read from Figure 2A): around 75%
mean block of NMDA-evoked current [4, 6]: 78 ± 4%
reduction in amplitude of current response, example trace ([4]; TCN 213 30 µM, NMDA 50 µM + glycine 3 µM, single oocyte): approximately 75%
selectivity GluN1/GluN2A over GluN1/GluN2B ([4]; from IC50 values at glycine = EC50): around 100 fold
surmountability of antagonism by increasing glycine ([4]; glutamate 100 µM, glycine 50 µM and above): surmountable
concentration predicted to block fully the response ([4]; glycine 10 times EC50, extrapolation of Figure 2A): around 1 mM
average inhibition of NMDA receptor-mediated currents (native NMDA receptors; TCN 213 10 µM, DIV 7–10, NMDA 50 µM + glycine […], −70 mV): 2 ± 3%
block of NMDA receptor-mediated currents, subset with greatest ifenprodil block (native NMDA receptors; TCN 213 10 µM, DIV 7–10): 4 ± 2%
displacement of the GluN1 ligand MDL 105 519 (GluN1 subunit): failed to displace
